Measured values as given in ChEMBL document CHEMBL1122810 (J Med Chem, 1984).

Legend:
Mus musculus [1] = test: Inoculation of 10 e5 L1210 cells, ip, on day 0, & treatment was started on day 1 with the administration of the compound, ip, in groups of five B6D2F1J male mice at dose 10 mg/kg; format: functional
L1210 [2] = test: (§1) Cytotoxic activity with respect to methotrexate; format: functional, Mus musculus
Mus musculus [3] = test: Inoculation of 10 e5 L1210 cells, ip, on day 0, & treatment was started on day 1 with the administration of the compound, ip, in groups of five B6D2F1J male mice at dose 40 mg/kg; format: functional
Dihydrofolate reductase = target: T1, Dihydrofolate reductase (Mus musculus, UniProt P00375); test: Inhibitory activity towards dihydrofolate reductase in L1210 murine leukemia cell lines; format: cell-based
T1 sequence (P00375 whole entry): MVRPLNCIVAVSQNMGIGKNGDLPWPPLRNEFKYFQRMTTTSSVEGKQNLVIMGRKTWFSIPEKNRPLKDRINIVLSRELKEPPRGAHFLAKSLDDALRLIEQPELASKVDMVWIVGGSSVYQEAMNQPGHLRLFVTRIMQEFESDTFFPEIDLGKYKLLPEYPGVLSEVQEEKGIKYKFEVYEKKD

H35R0.3 [4] = test: Growth inhibition of H35R0.3 cell lines; format: functional, cell-based; details: Rattus norvegicus
Outline: (§2)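 H35 rat hepatoma cells and the transport-defective H35R0.3 subline, which has normal DHFR content, were incubated with drug for 72 h, and the IC50 was determined.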

Mus musculus [5] = test: Inoculation of 10 e5 L1210 cells, ip, on day 0, & treatment was started on day 1 with the administration of the compound, ip, in groups of five B6D2F1J male mice at dose 20 mg/kg; format: functional
H35 [6] = test: as §1; format: functional, Rattus norvegicus
H35R0.3 [7] = test: as §1; format: functional, Rattus norvegicus
L1210 [8] = test: Growth inhibition of L1210 cell lines; format: functional, cell-based; details: Mus musculus
Outline: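 L1210 murine leukemia cells were incubated with drug in culture for 48 h. Percent cell growth relative to untreated controls was plotted against concentration to obtain the IC50.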

H35 [9] = test: Growth inhibition of H35 cell lines; format: functional, cell-based; details: Rattus norvegicus; outline: as §2
Mus musculus [10] = test: Inoculation of 10 e5 L1210 cells, ip, on day 0, & treatment was started on day1 with the administration of the compound, ip, in groups of five B6D2F1J male mice at dose 1 mg/kg; format: functional
Outline: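 Male B6D2F1J mice, five per group, received 10^5 L1210 cells ip on day 0. From day 1, drug in sterile 0.9% NaCl was injected ip twice daily on days 1–4 and 7–10, with one double dose on each of days 5 and 6. […]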

Mus musculus [11] = test: Inoculation of 10 e5 L1210 cells, ip, on day 0, & treatment was started on day1 with the administration of the compound, ip, in groups of five B6D2F1J male mice at dose 0.5 mg/kg
Mus musculus [12] = test: Inoculation of 10 e5 L1210 cells, ip, on day 0, & treatment was started on day 1 with the administration of the compound, ip, in groups of five B6D2F1J male mice at dose 1.0 mg/kg; T=19; C=9; format: functional
Mus musculus [13] = test: Inoculation of 10 e5 L1210 cells, ip, on day 0, & treatment was started on day 1 with the administration of the compound, ip, in groups of five B6D2F1J male mice at dose 0.5 mg/kg; T =18; C=9; format: functional
Mus musculus [14] = test: Inoculation of 10 e5 L1210 cells, ip, on day 0, & treatment was started on day 1 with the administration of the compound, ip, in groups of five B6D2F1J male mice at dose 0.5 mg/kg; 14-20; format: functional
Outline: (§3)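 Vehicle sterile 0.9% NaCl, ip. Dosing on days 1-10: twice daily on days 1-4 and 7-10, once daily on days 5 and 6 with a double dose given on those days. Endpoint is increase in life span (ILS) versus untreated controls. Doses are also stated as MTX-equivalent doses rounded to the nearest mg/kg.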

Mus musculus [15] = test: Inoculation of 10 e5 L1210 cells, ip, on day 0, & treatment was started on day 1 with the administration of the compound, ip, in groups of five B6D2F1J male mice at dose 1.0 mg/kg; 17-22; format: functional; outline: as §3
Mus musculus [16] = test: Inoculation of 10 e5 L1210 cells, ip, on day 0, & treatment was started on day 1 with the administration of the compound, ip, in groups of five B6D2F1J male mice at dose 0.5 mg/kg; format: functional
Mus musculus [17] = test: Inoculation of 10 e5 L1210 cells, ip, on day 0, & treatment was started on day 1 with the administration of the compound, ip, in groups of five B6D2F1J male mice at dose 1.0 mg/kg

Row | SMILES | 7-day weight change (Mus musculus [1]) [%] | Relative activity (L1210 [2]) | 7-day weight change (Mus musculus [3]) [%] | IC50 (Dihydrofolate reductase) [nM] | IC50 (H35R0.3 [4]) [nM] | 7-day weight change (Mus musculus [5]) [%] | Relative activity (H35 [6]) | Relative activity (H35R0.3 [7]) | IC50 (L1210 [8]) [nM] | IC50 (H35 [9]) [nM] | 7-day weight change (Mus musculus [10]) [%] | ILS at 0.5 mg/kg (Mus musculus [11]) [%] | median survival (days) (Mus musculus [12]) | median survival (days) (Mus musculus [13]) | Survival range (Mus musculus [14]) | Survival range (Mus musculus [15]) | 7-day weight change (Mus musculus [16]) [%] | ILS at 1 mg/kg (Mus musculus [17]) [%]
1 | CN(Cc1cnc2nc(N)nc(N)c2n1)c1ccc(C(=O)NC(CCC(=O)NCCCCC(N)C(=O)O)C(=O)O)cc1 (stereo unspecified) | 11 | 0.032 | 2 | 87 | 6000 | 5 | 0.025 | 0.3 | 760 | 400 | – | – | – | – | – | – | – | –
2 | CN(Cc1cnc2nc(N)nc(N)c2n1)c1ccc(C(=O)N[C@@H](CCC(=O)O)C(=O)O)cc1 [METHOTREXATE] | – | – | – | – | 1800 | – | – | – | 24 | 10 | -9 | 100 | 19 | 18 | 20 | 22 | 0 | 111
